*1 amine or outer side, *2 acyl side, *3 side chain or, on linkers, in order; H or OH if unused. Where a SMILES comes first, the peptide text is derived from it. Bridges are numbered along the chain shown (N, C = ends). [ ]: non-standard residue; d: D form. X1 = O=C([C@H](O)CS[*:2])[*:1]; ΔPro = O=C(O)[C@@H]1C=CCN1
What was measured:
Rattus norvegicus [1] = species on record: Rattus norvegicus; test: Activity at uterotonic receptor in rat uterus assessed as uterotonic activity; assay type: tissue-based
How it was run: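 Isolated female rat uterine horn in the bathing fluid used for the oxytocic assay. Isometric contractions were recorded at a baseline tension of 1 g. Cumulative dose-response curves (van Rossum) were built by raising doses geometrically until a maximal response, alternating oxytocin and analogue on the same horn with return to baseline between runs. pD2 is the negative log of the concentration giving 50% of maximum.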

Gallus gallus = species on record: Gallus gallus; test: Vasodepressor activity in fowl; assay type: functional
Rattus norvegicus [2] = species on record: Rattus norvegicus; test: Antidiuretic activity in rat; assay type: functional, Urine
Rattus norvegicus [3] = species on record: Rattus norvegicus; test: Ratio of oxytocin to compound for antidiuretic activity in rat; assay type: functional, Urine
Rattus norvegicus [4] = species on record: Rattus norvegicus; test: Pressor activity in rat; assay type: functional

Structure (SMILES) | Activity (Rattus norvegicus [1]) [U/mg] | Activity (Gallus gallus) [U/mg] | Activity (Rattus norvegicus [2]) [U/mg] | Ratio (Rattus norvegicus [3]) | Activity (Rattus norvegicus [4]) [U/mg]
CC[C@H](C)[C@@H]1NC(=O)[C@H](Cc2ccc(O)cc2)NC(=O)[C@@H](N)CSSC[C@@H](C(=O)N2CC=C[C@H]2C(=O)N[C@@H](CC(C)C)C(=O)NCC(N)=O)NC(=O)[C@H](CC(N)=O)NC(=O)[C@H](CCC(N)=O)NC1=O | 1070 | 548 | 5.9 | 2 | –
CC[C@H](C)[C@@H]1NC(=O)[C@H](Cc2ccc(O)cc2)NC(=O)CCSSC[C@@H](C(=O)N2CC=C[C@H]2C(=O)N[C@@H](CC(C)C)C(=O)NCC(N)=O)NC(=O)[C@H](CC(N)=O)NC(=O)[C@H](CCC(N)=O)NC1=O | 1070 | 1008 | 23.3 | – | –
CC[C@H](C)[C@@H]1NC(=O)[C@H](Cc2ccc(O)cc2)NC(=O)CCSSC[C@H](C(=O)N2CCC[C@H]2C(=O)N[C@@H](CC(C)C)C(=O)NCC(N)=O)NC(=O)[C@H](CC(N)=O)NC(=O)[C@H](CCC(N)=O)NC1=O | 803 | – | – | – | –
CC[C@H](C)[C@@H]1NC(=O)[C@H](Cc2ccc(O)cc2)NC(=O)[C@H](O)CSSC[C@@H](C(=O)N2CCC[C@H]2C(=O)N[C@@H](CC(C)C)C(=O)NCC(N)=O)NC(=O)[C@H](CC(N)=O)NC(=O)[C@H](CCC(N)=O)NC1=O (YIQNCPLG-NH2; linker N-5 via X1) | 1280 | 1778 | 16.6 | – | 14.7
CC[C@H](C)[C@@H]1NC(=O)[C@H](Cc2ccc(O)cc2)NC(=O)[C@H](O)CSSC[C@@H](C(=O)N2CC=C[C@H]2C(=O)N[C@@H](CC(C)C)C(=O)NCC(N)=O)NC(=O)[C@H](CC(N)=O)NC(=O)[C@H](CCC(N)=O)NC1=O (YIQNC[ΔPro]LG-NH2; linker N-5 via X1) | 880 | 1295 | 76.7 | – | –
CC[C@H](C)[C@@H]1NC(=O)[C@H](Cc2ccc(O)cc2)NC(=O)CCSSC[C@@H](C(=O)N2CCC[C@H]2C(=O)N[C@@H](CC(C)C)C(=O)NCC(N)=O)NC(=O)[C@H](CC(N)=O)NC(=O)[C@H](CCC(N)=O)NC1=O [DEMOXYTOCIN] | – | 975 | 19 | – | 1.44
CC[C@H](C)[C@@H]1NC(=O)[C@H](Cc2ccc(O)cc2)NC(=O)[C@@H](N)CSSC[C@@H](C(=O)N2CCC[C@H]2C(=O)N[C@@H](CC(C)C)C(=O)NCC(N)=O)NC(=O)[C@H](CC(N)=O)NC(=O)[C@H](CCC(N)=O)NC1=O [OXYTOCIN] | 546 | 507 | 2.7 | – | 3.1

From ChEMBL document CHEMBL3272308, “Pharmacological effects of introducing a double bond into a binding site of oxytocin. Analogues with L-3,4-dehydroproline in position 7” (1977)
